Active and inactive are the calls of the source. No cut-off for these calls is given here.
Experiments:
[1] = tested on: MCF7; test: Cytostatic activity against human MCF7 cells after 72 hrs by MTT assay; assay type: functional, cell-based; conditions: MCF7, 72 h
Method in brief: (§1)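 Monolayers in DMEM with 10% FBS, 2 mM L-glutamine and penicillin/streptomycin, 37 °C, 5% CO2. Seeded at 1–3 × 10^4 cells/ml, then compound added in tenfold dilutions (10⁻⁸–10⁻⁴ M) for 72 h. MTT read at 570 nm; percent growth taken against time-zero and untreated controls. IC50 by linear regression; quadruplicate, at least two experiments.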

[2] = tested on: Respiratory syncytial virus; test: Antiviral activity against RSV infected in human cervix carcinoma cells assessed as inhibition of virus-induced cytopathic effect at 0.32 to 100 uM; assay type: functional, organism-based
Method in brief: (§2)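 Confluent cell cultures were infected with 100 CCID50 of virus in the presence of test compound at 100, 40, 8, 1.6 and 0.32 μM. Cytopathic effect was scored once it was complete in untreated infected controls.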

[3] = tested on: NCI-H460; test: Cytostatic activity against human NCI-H460 cells after 72 hrs by MTT assay; assay type: functional, cell-based; conditions: NCI-H460, 72 h; method in brief: as §1
[4] = tested on: Vaccinia virus; test: Antiviral activity against Vaccinia virus infected in human lung fibroblast assessed as inhibition of virus-induced cytopathic effect at 0.32 to 100 uM; assay type: functional, organism-based; conditions: Orthopoxvirus vaccinia
[5] = tested on: Influenza A virus; test: Antiviral activity against Influenza A virus H3N2 infected in MDCK cells assessed as inhibition of virus-induced cytopathic effect at 0.32 to 100 uM; assay type: functional, organism-based
Method in brief: (§3)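 Confluent MDCK monolayers were infected in the presence of the compound at 100, 40, 8, 1.6 and 0.32 μM. Viral cytopathicity was scored once it was complete in untreated infected control cultures.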

[6] = tested on: Human respirovirus 3; test: Antiviral activity against Parainfluenza virus 3 infected in african green monkey Vero cells assessed as inhibition of virus-induced cytopathic effect at 0.32 to 100 uM; assay type: functional, organism-based; method in brief: as §2
[7] = tested on: Feline coronavirus; test: Antiviral activity against Feline coronavirus infected in feline CRFK cells assessed as inhibition of virus-induced cytopathic effect at 0.32 to 100 uM; assay type: functional, organism-based; method in brief: as §2
[8] = tested on: Sindbis virus; test: Antiviral activity against Sindbis virus infected in african green monkey Vero cells assessed as inhibition of virus-induced cytopathic effect at 0.32 to 100 uM; assay type: functional, organism-based; method in brief: as §2
[9] = tested on: Human immunodeficiency virus 1; test: Antiviral activity against HIV1 3B infected in human CEM cells assessed as inhibition of virus-induced CEM giant cell formation at 0.32 to 100 uM after 4 days; assay type: functional, organism-based; conditions: CCRF-CEM
Method in brief: (§4)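 CEM cells (~3 × 10^5 cells/cm³) exposed to 100 CCID50/ml of virus and seeded into wells holding compound dilutions. Incubated 4 days at 37 °C, then giant cell formation examined microscopically.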

[10] = tested on: Felid alphaherpesvirus 1; test: Antiviral activity against Feline herpesvirus infected in feline CRFK cells assessed as inhibition of virus-induced cytopathic effect at 0.32 to 100 uM; assay type: functional, organism-based; method in brief: as §2
[11] = tested on: HCT-116; test: Cytostatic activity against human HCT116 cells after 72 hrs by MTT assay; assay type: functional, cell-based; conditions: HCT-116, 72 h; method in brief: as §1
[12] = tested on: Influenza A virus; test: Antiviral activity against Influenza A virus H1N1 infected in MDCK cells assessed as inhibition of virus-induced cytopathic effect at 0.32 to 100 uM; assay type: functional, organism-based; method in brief: as §3
[13] = tested on: Influenza B virus; test: Antiviral activity against Influenza B virus infected in MDCK cells assessed as inhibition of virus-induced cytopathic effect at 0.32 to 100 uM; assay type: functional, organism-based; method in brief: as §3
[14] = tested on: Coxsackievirus B4; test: Antiviral activity against Coxsackievirus B4 infected in african green monkey Vero cells assessed as inhibition of virus-induced cytopathic effect at 0.32 to 100 uM; assay type: functional, organism-based; method in brief: as §2
[15] = tested on: Human immunodeficiency virus 2; test: Antiviral activity against HIV2 ROD infected in human CEM cells assessed as inhibition of virus-induced CEM giant cell formation at 0.32 to 100 uM after 4 days; assay type: functional, organism-based; conditions: ISOLATE ROD, CCRF-CEM; method in brief: as §4
[16] = tested on: HaCaT; test: Cytostatic activity against human HaCaT cells after 72 hrs by MTT assay; assay type: ADME, cell-based; method in brief: as §1
[17] = tested on: Glycine max; test: Inhibition of soybean LOX assessed as conversion of sodium linoleate to 13- hydroperoxylinoleic acid at 100 uM
[18] = tested on: Radical scavenging activity; test: Antioxidant activity assessed as DPPH free radical scavenging activity at 100 uM after 60 mins by spectrophotometric analysis; assay type: functional
Method in brief: (§5)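 0.05 mM DPPH in absolute ethanol mixed with an equal volume of compound in DMSO (final 100 μM). Shaken and left 20 or 60 min, then absorbance read at 517 nm and percent activity calculated. Three replicates, averaged.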

[19] = tested on: Human alphaherpesvirus 1; test: Antiviral activity against HSV1 KOS infected in human lung fibroblast assessed as inhibition of virus-induced cytopathic effect at 0.32 to 100 uM; assay type: functional, organism-based; method in brief: as §2
[20] = tested on: L1210; test: Cytostatic activity against mouse L1210 cells after 2 days by coulter counter analysis; assay type: functional, cell-based; conditions: L1210, 48 h
Method in brief: (§6)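 300,000–500,000 cells/ml mixed 1:1 with compound dilutions and incubated at 37 °C for 2 days (L1210) or 3 days (CEM, HeLa). Cell number counted with a Coulter counter; HeLa trypsinized before counting.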

[21] = tested on: Human alphaherpesvirus 2; test: Antiviral activity against HSV2 G infected in human lung fibroblast assessed as inhibition of virus-induced cytopathic effect at 0.32 to 100 uM; assay type: functional, organism-based; conditions: strain G; method in brief: as §2
[22] = tested on: CCRF-CEM; test: Cytostatic activity against human CEM cells after 3 days by coulter counter analysis; assay type: functional, cell-based; conditions: 72 h; method in brief: as §6
[23] = tested on: Mammalian orthoreovirus 1; test: Antiviral activity against Reovirus-1 infected in african green monkey Vero cells assessed as inhibition of virus-induced cytopathic effect at 0.32 to 100 uM; assay type: functional, organism-based; method in brief: as §2
[24] = tested on: Vesicular stomatitis virus; test: Antiviral activity against Vesicular stomatitis virus infected in human cervix carcinoma cells assessed as inhibition of virus-induced cytopathic effect at 0.32 to 100 uM; assay type: functional, organism-based
Method in brief: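 Confluent human cervix carcinoma (HeLa) cultures received 100 CCID50 of VSV together with the compound at 100, 40, 8, 1.6 or 0.32 μM. Cytopathicity was read at the point of full CPE in infected, untreated control wells.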

[25] = tested on: Coxsackievirus B4; test: Antiviral activity against Coxsackievirus B4 infected in human cervix carcinoma cells assessed as inhibition of virus-induced cytopathic effect at 0.32 to 100 uM; assay type: functional, organism-based; method in brief: as §2
[26] = tested on: Radical scavenging activity; test: Antioxidant activity assessed as DPPH free radical scavenging activity at 100 uM after 20 mins by spectrophotometric analysis; assay type: functional; method in brief: as §5
[27] = tested on: Vesicular stomatitis virus; test: Antiviral activity against VSV infected in human lung fibroblast assessed as inhibition of virus-induced cytopathic effect at 0.32 to 100 uM; assay type: functional, organism-based
[28] = Antioxidant activity assessed as inhibition of AAPH-induced linoleic acid lipid peroxidation by measuring conjugated diene hydroperoxide level; assay type: functional; parameters: concentration or dose not given beside the values; conditions: dose or concentration not given here
Method in brief: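 Linoleic acid sodium salt (10 μL of 16 mM) in 0.05 M phosphate buffer pH 7.4 at 37 °C. Oxidation started under air with 50 μL of 40 mM AAPH. Conjugated diene hydroperoxide formation followed as absorbance rise at 234 nm; control contains the same DMSO level. At least triplicate.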

[29] = tested on: Punta Toro virus; test: Antiviral activity against Punta Toro virus infected in african green monkey Vero cells assessed as inhibition of virus-induced cytopathic effect at 0.32 to 100 uM; assay type: functional, organism-based; method in brief: as §2
[30] = tested on: HeLa; test: Cytostatic activity against human HeLa cells after 3 days by coulter counter analysis; assay type: functional, cell-based; conditions: 72 h; method in brief: as §6

Compound	IC50 [1] [µM]	inhibition [2]	IC50 [3] [µM]	inhibition [4]	inhibition [5]	inhibition [6]	inhibition [7]	inhibition [8]	inhibition [9]	inhibition [10]	IC50 [11] [µM]	inhibition [12]	inhibition [13]	inhibition [14]	inhibition [15]	inhibition [17]	Activity [18]	inhibition [19]	IC50 [20] [µM]	inhibition [21]	also measured
CC(C(=O)NNC(=O)NCC1CCCCC1)c1cccc(Oc2ccccc2)c1 (stereo not given)	13	inactive	19	inactive	inactive	inactive	inactive	inactive	inactive	inactive	15	inactive	inactive	inactive	inactive	12%	21%	inactive	22	inactive	IC50 [16]: 20 µM; IC50 [22]: 24 µM; inhibition [23]: inactive; inhibition [24]: inactive; inhibition [25]: inactive; Activity [26]: 18%; inhibition [27]: inactive; inhibition [28]: 64%; inhibition [29]: inactive
O=c1[nH]cc(F)c(=O)[nH]1 [FLUOROURACIL]	–	–	–	–	–	–	–	–	–	–	–	–	–	–	–	–	–	–	–	–	IC50 [16]: 0.3 µM
CC(C)Cc1ccc(C(C)C(=O)NNC(=O)NCCc2ccccc2)cc1 (stereo not given)	23	inactive	51	inactive	inactive	inactive	inactive	inactive	inactive	inactive	26	inactive	inactive	inactive	inactive	inactive	inactive	inactive	180	inactive	IC50 [22]: 148 µM; inhibition [23]: inactive; inhibition [24]: inactive; inhibition [25]: inactive; Activity [26]: inactive; inhibition [27]: inactive; inhibition [28]: 33%; inhibition [29]: inactive; IC50 [30]: ≥ 250 µM
CC(C)Cc1ccc(C(C)C(=O)NNC(=O)NOCc2ccccc2)cc1 (stereo not given)	50	inactive	> 100	inactive	inactive	inactive	inactive	inactive	inactive	inactive	76	inactive	inactive	inactive	inactive	inactive	inactive	inactive	192	inactive	IC50 [22]: ≥ 250 µM; inhibition [23]: inactive; inhibition [24]: inactive; inhibition [25]: inactive; Activity [26]: inactive; inhibition [27]: inactive; inhibition [28]: 100%; inhibition [29]: inactive; IC50 [30]: 178 µM
CC(C(=O)NNC(=O)NO)c1cccc(Oc2ccccc2)c1 (stereo not given)	> 100	inactive	> 100	inactive	inactive	inactive	inactive	inactive	inactive	inactive	> 100	inactive	inactive	inactive	inactive	3%	66%	inactive	125	inactive	IC50 [22]: 183 µM; inhibition [23]: inactive; inhibition [24]: inactive; inhibition [25]: inactive; Activity [26]: 39%; inhibition [27]: inactive; inhibition [28]: 22%; inhibition [29]: inactive; IC50 [30]: ≥ 250 µM
CC(C(=O)NNC(=O)NO)c1cccc(Cc2ccccc2)c1 (stereo not given)	> 100	inactive	> 100	inactive	inactive	inactive	inactive	inactive	inactive	inactive	> 100	inactive	inactive	inactive	inactive	8%	59%	inactive	113	inactive	IC50 [22]: 155 µM; inhibition [23]: inactive; inhibition [24]: inactive; inhibition [25]: inactive; Activity [26]: 36%; inhibition [27]: inactive; inhibition [28]: 8%; inhibition [29]: inactive; IC50 [30]: 176 µM
CC(C)Cc1ccc(C(C)C(=O)NNC(=O)NC2CCCCC2)cc1 (stereo not given)	19	inactive	35	inactive	inactive	inactive	inactive	inactive	inactive	inactive	28	inactive	inactive	inactive	inactive	inactive	inactive	inactive	30	inactive	IC50 [22]: 53 µM; inhibition [23]: inactive; inhibition [24]: inactive; inhibition [25]: inactive; Activity [26]: inactive; inhibition [27]: inactive; inhibition [28]: 33%; inhibition [29]: inactive; IC50 [30]: 69 µM
